As a reminder, the IC50 is the point on the concentration scale where inhibition reaches its midpoint. A high value points to weaker potency.

Test [1] relates to Escherichia coli. The test can be described thus: Inhibition of transcription-translation process in Escherichia coli. It is filed as functional. Conditions: Escherichia coli.
Test [2] deals with Acinetobacter baumannii. The test can be described thus: Antibacterial activity against Acinetobacter baumannii ARC 3495. It is filed as functional.
Test [3] deals with Klebsiella pneumoniae. Briefly: Antibacterial activity against Klebsiella pneumoniae ATCC 700603. It is filed as functional.
Test [4] relates to Pseudomonas aeruginosa. The test can be described thus: Antibacterial activity against Pseudomonas aeruginosa PAO1. Format: functional.
The subject of test [5] is Pseudomonas aeruginosa. The test can be described thus: Antibacterial activity against mexABCDXY-deficient Pseudomonas aeruginosa PAO1. Format: functional.
For test [6], the system named is Pseudomonas aeruginosa. Briefly: Ratio of MIC for Pseudomonas aeruginosa PAO1 to MIC for mexABCDXY-deficient Pseudomonas aeruginosa PAO1. Format: functional. In outline: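 MICs in μg/mL were determined for P. aeruginosa PAO1 and its isogenic efflux-pump knockout strain. Analogues were tested up to their highest soluble concentrations. The value is the parent-strain MIC divided by the knockout-strain MIC.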

For test [7], the system named is Escherichia coli. Briefly: microbe, parasite or virus in culture. Conditions: ATCC 25922.
The test system of test [8] is Escherichia coli. The test can be described thus: microbe, parasite or virus in culture. The settings on record: ATCC 25922. This is another data set of the same source.

Values after ≈ are worked out from the molar mass of the structure shown. Where only a bound is given, the exact number is not on record here.

`CN(C)[C@@H]1C(O)=C(C(N)=O)C(=O)[C@@]2(O)C(O)=C3C(=O)c4c(O)cccc4[C@@](C)(O)[C@H]3C[C@@H]12` [TETRACYCLINE]: the IC50 in test [1] was 1400 nM. Further, the MIC in test [2] was above 64 µg/mL; in test [3], 16 µg/mL (≈ 36 µM); in test [4] it was 32 µg/mL (≈ 72 µM); in test [5] it was 0.25 µg/mL (≈ 0.563 µM); in test [7] it was 1 µg/mL (≈ 2.25 µM); in test [8] it was 0.5 µg/mL (≈ 1.13 µM). Also, the Ratio in test [6] worked out at 128.
For `CNCCCNC[C@H](O)C[C@@H](N)CC(=O)NN(C)CC(=O)O`, in test [1], it took 5800 nM to reach half-maximal inhibition (IC50). Besides, the MIC in test [2] came to 64 µg/mL (≈ 200 µM); in test [3] it was 64 µg/mL (≈ 200 µM); in test [4], 256 µg/mL (≈ 801 µM); in test [5], 256 µg/mL (≈ 801 µM); in test [7], 256 µg/mL (≈ 801 µM); in test [8], 256 µg/mL (≈ 801 µM).
The compound `CN(CC(=O)O)NC(=O)C[C@H](N)C[C@@H](O)CNCCCCN` came in with an IC50 in test [1] of 740 nM. In addition, the MIC came out at 16 µg/mL (≈ 50.1 µM) in test [2]; 16 µg/mL (≈ 50.1 µM) in test [3]; 128 µg/mL (≈ 401 µM) in test [4]; 64 µg/mL (≈ 200 µM) in test [5]; 32 µg/mL (≈ 100 µM) in test [7]; 32 µg/mL (≈ 100 µM) in test [8].
For `CN(CC(=O)O)NC(=O)C[C@H](N)C[C@@H](O)CNC[C@H](O)CN`, half-maximal inhibition in test [1] (IC50) was put at 730 nM. Besides, the MIC came out at 32 µg/mL (≈ 99.6 µM) in test [2]; 64 µg/mL (≈ 199 µM) in test [3]; 128 µg/mL (≈ 398 µM) in test [4]; 64 µg/mL (≈ 199 µM) in test [5]; 64 µg/mL (≈ 199 µM) in test [7]; 32 µg/mL (≈ 99.6 µM) in test [8].
The compound `CC(CN)CNC[C@H](O)C[C@@H](N)CC(=O)NN(C)CC(=O)O` (stereo partly specified) displayed an IC50 in test [1] of 1100 nM. Further, the MIC was determined as 16 µg/mL (≈ 50.1 µM) in test [2]; 16 µg/mL (≈ 50.1 µM) in test [3]; 32 µg/mL (≈ 100 µM) in test [4]; 16 µg/mL (≈ 50.1 µM) in test [5]; 32 µg/mL (≈ 100 µM) in test [7]; 16 µg/mL (≈ 50.1 µM) in test [8].
Take `CN(CC(=O)O)NC(=O)C[C@H](N)C[C@@H](O)CNCCCN`: the IC50 in test [1] is 340 nM. Also, the MIC came out at 4 µg/mL (≈ 13.1 µM) in test [2]; 4 µg/mL (≈ 13.1 µM) in test [3]; 16 µg/mL (≈ 52.4 µM) in test [4]; 8 µg/mL (≈ 26.2 µM) in test [5]; 8 µg/mL (≈ 26.2 µM) in test [7]; 16 µg/mL (≈ 52.4 µM) in test [8].
On to `CN(CC(=O)O)NC(=O)C[C@H](N)C[C@@H](O)CNCCO`, for which it took 630 nM to reach half-maximal inhibition in test [1] (IC50). Also, the MIC in test [2] was determined as 64 µg/mL (≈ 219 µM); in test [3], 64 µg/mL (≈ 219 µM); in test [4] it was 512 µg/mL (≈ 1750 µM); in test [5], 128 µg/mL (≈ 438 µM); in test [7], 64 µg/mL (≈ 219 µM); in test [8] it was 128 µg/mL (≈ 438 µM).
`CC(CCN)NC[C@H](O)C[C@@H](N)CC(=O)NN(C)CC(=O)O` (stereo partly specified) returned an IC50 in test [1] of 440 nM. For the same compound, the MIC in test [2] came out at 8 µg/mL (≈ 25 µM); in test [3] it was 8 µg/mL (≈ 25 µM); in test [4], 32 µg/mL (≈ 100 µM); in test [5], 32 µg/mL (≈ 100 µM); in test [7], 16 µg/mL (≈ 50.1 µM); in test [8] it was 16 µg/mL (≈ 50.1 µM).
Compound `CN(CC(=O)O)NC(=O)C[C@H](N)C[C@@H](O)CNCCCO` registered an IC50 in test [1] of 11000 nM. Also, the MIC in test [2] is 256 µg/mL (≈ 836 µM); in test [3], 512 µg/mL (≈ 1670 µM); in test [4], above 1020 µg/mL; in test [5] it was 1020 µg/mL (≈ 3340 µM); in test [7], 512 µg/mL (≈ 1670 µM); in test [8], 128 µg/mL (≈ 418 µM).
In the case of `CN(CC(=O)O)NC(=O)C[C@H](N)C[C@@H](O)CNCC1CCNC1` (stereo partly specified), the IC50 in test [1] turned out to be 3300 nM. Moreover, the MIC amounted to 64 µg/mL (≈ 193 µM) in test [2]; 128 µg/mL (≈ 386 µM) in test [3]; 256 µg/mL (≈ 772 µM) in test [4]; 128 µg/mL (≈ 386 µM) in test [5]; 256 µg/mL (≈ 772 µM) in test [7]; 256 µg/mL (≈ 772 µM) in test [8].

The record behind these values is ChEMBL document CHEMBL3621045, “Structural Insights Lead to a Negamycin Analogue with Improved Antimicrobial Activity against Gram-Negative Pathogens” (ACS Med Chem Lett, 2015).
